Laboratory results: ChEMBL document CHEMBL3352028, “SAR studies on tetrahydroisoquinoline derivatives: the role of flexibility and bioisosterism to raise potency and selectivity toward P-glycoprotein” (J Med Chem, 2014)

How the values were obtained:
[1] = molecular target: T1, Broad substrate specificity ATP-binding cassette transporter ABCG2 (Homo sapiens, UniProt Q9UNQ0); test: Inhibition of BCRP (unknown origin) over-expressed in MDCK cells assessed as Hoechst 33342 accumulation incubated for 30 mins prior to Hoechst 33342 addition measured after 30 mins by fluorescence assay; assay type: cell-based; conditions: 0.5 h
T1 sequence (Q9UNQ0 whole entry): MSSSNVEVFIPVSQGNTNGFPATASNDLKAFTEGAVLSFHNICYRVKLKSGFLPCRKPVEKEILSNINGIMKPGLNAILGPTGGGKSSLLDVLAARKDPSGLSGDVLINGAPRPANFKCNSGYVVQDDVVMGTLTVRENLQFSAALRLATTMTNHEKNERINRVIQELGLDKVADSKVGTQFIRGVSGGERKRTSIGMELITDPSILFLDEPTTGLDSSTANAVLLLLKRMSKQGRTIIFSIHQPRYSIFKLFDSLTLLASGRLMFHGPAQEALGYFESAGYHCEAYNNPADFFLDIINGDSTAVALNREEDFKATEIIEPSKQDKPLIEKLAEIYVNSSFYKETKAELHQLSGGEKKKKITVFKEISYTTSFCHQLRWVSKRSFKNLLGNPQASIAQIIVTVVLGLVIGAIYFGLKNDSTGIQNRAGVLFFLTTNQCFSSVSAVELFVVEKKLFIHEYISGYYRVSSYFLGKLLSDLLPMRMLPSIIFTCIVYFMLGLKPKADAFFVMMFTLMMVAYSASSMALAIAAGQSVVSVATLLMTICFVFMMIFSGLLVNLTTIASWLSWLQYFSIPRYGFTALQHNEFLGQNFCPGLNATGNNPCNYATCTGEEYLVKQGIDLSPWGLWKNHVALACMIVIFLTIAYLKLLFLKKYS
Procedure, shortened: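 MDCK-BCRP cells at 30 000 cells/well, confluent overnight. Compounds in culture medium for 30 min at 37 °C, then Hoechst 33342 added (8 μM final) for 30 min. Cells fixed 20 min in 4% PFA protected from light, washed three times with ice-cold PBS, fluorescence read at ex 340/35, em 485/20 nm. Increase over untreated basal level fitted against log dose to give EC50.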

[2] = molecular target: ATP-dependent translocase ABCB1 (Homo sapiens, UniProt P08183); test: Inhibition of MDR1 (unknown origin) over-expressed in MDCK cells assessed as calcein accumulation incubated for 30 mins prior to Calcein-AM addition measured after 30 mins by fluorescence assay; assay type: cell-based
ATP-dependent translocase ABCB1, sequence (P08183 whole entry): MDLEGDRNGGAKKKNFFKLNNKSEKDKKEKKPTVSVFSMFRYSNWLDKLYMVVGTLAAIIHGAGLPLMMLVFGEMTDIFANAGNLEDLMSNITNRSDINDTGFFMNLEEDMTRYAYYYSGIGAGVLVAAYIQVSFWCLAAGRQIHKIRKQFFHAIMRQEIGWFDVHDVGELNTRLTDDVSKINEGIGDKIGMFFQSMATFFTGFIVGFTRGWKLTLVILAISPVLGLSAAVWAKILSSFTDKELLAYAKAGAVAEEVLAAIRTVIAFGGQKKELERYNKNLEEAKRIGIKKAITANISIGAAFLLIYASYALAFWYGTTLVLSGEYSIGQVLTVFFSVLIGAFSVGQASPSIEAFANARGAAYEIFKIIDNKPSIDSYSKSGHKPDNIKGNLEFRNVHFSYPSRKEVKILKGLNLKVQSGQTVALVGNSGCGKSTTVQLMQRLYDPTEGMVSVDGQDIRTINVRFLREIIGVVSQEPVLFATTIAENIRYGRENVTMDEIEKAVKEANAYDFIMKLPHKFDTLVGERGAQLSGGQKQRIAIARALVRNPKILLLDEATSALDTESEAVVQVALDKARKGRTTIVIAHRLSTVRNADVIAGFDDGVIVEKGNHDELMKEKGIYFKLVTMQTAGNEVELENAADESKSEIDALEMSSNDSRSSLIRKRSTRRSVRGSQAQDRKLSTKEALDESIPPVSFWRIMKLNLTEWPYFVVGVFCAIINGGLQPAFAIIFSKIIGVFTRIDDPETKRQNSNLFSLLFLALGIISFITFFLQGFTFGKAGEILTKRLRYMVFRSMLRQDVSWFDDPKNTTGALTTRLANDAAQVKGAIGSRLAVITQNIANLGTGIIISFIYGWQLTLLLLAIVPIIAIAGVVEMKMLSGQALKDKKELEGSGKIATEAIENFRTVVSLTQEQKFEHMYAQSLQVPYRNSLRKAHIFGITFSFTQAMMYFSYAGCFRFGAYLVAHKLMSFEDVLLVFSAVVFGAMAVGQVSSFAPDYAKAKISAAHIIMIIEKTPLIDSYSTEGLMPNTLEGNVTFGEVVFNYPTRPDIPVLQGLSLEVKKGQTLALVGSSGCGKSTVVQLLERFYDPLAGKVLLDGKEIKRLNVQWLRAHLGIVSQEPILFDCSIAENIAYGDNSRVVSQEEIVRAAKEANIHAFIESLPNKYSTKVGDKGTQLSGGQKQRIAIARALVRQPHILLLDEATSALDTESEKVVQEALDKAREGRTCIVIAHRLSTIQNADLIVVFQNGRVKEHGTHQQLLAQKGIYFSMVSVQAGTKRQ
Procedure, shortened: (§1)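 MDCK-MDR1 or MDCK-MRP1 cells at 50 000 cells/well, confluent overnight. Compounds in culture medium for 30 min at 37 °C, then Calcein-AM added (2.5 μM final) for a further 30 min. Washed three times with ice-cold PBS, fluorescence read at ex 485, em 535 nm. Percent increase over untreated basal level fitted against log dose to give EC50.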

[3] = molecular target: Multidrug resistance-associated protein 1 (Homo sapiens, UniProt P33527); test: Inhibition of MRP1 (unknown origin) over-expressed in MDCK cells assessed as calcein accumulation incubated for 30 mins prior to Calcein-AM addition measured after 30 mins by fluorescence assay; assay type: cell-based; procedure, shortened: as §1
Multidrug resistance-associated protein 1, sequence (P33527 whole entry): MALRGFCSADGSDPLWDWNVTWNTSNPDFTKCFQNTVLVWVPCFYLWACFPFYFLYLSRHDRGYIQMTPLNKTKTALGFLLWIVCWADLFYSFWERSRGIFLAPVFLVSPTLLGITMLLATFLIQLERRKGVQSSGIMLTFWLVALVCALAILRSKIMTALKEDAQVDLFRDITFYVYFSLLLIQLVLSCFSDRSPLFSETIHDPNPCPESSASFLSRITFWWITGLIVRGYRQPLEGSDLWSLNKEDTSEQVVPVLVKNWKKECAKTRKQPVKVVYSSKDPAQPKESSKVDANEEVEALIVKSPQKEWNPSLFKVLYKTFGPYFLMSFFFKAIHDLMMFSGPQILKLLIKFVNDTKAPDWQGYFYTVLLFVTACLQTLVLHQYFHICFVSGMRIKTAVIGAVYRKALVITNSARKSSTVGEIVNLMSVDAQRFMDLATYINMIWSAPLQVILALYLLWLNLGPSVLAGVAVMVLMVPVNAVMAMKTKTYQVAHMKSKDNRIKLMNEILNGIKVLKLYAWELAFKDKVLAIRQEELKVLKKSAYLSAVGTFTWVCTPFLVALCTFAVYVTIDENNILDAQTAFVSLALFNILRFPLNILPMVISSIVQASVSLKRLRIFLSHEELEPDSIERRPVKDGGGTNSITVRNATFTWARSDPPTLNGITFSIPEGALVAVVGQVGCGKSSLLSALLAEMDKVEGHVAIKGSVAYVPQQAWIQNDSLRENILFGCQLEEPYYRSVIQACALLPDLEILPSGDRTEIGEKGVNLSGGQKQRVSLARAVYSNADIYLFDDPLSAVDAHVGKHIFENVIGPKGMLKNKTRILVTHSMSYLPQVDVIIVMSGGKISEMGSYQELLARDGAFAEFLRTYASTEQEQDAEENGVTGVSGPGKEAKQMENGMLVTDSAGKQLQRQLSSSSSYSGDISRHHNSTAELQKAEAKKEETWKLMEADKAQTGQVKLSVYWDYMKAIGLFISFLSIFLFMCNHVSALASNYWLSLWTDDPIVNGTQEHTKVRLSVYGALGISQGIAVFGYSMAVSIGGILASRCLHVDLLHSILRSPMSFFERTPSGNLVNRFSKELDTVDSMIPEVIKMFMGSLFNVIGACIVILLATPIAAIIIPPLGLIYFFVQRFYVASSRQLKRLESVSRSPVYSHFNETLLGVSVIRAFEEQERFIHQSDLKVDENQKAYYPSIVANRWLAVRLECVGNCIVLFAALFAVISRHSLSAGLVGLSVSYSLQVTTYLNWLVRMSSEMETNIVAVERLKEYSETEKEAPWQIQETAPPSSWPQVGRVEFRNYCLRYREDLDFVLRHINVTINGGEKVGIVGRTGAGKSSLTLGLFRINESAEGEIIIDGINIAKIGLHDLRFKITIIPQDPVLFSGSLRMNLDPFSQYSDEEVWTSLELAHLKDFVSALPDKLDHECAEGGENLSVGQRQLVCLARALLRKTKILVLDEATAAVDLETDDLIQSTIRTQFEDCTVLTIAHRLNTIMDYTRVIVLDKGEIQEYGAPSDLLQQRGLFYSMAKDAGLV

[4] = Efflux ratio of apparent permeability from basolateral to apical side over apical to basolateral side in human Caco2 cells at 100 uM after 120 mins by UV-Vis spectrophotometry; assay type: ADME, cell-based; conditions: Caco-2
Procedure, shortened: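 Caco-2 cells seeded at 10 000 cells/well and grown 21 days, medium changed every 48 h for 6 days then daily; TEER checked before and after, generally >1000 Ω. Monolayers preincubated twice in HBSS (pH 7.4) 30 min at 37 °C. Drug at 100 μM in HBSS on apical or basolateral side, 120 min at 37 °C. Both sides sampled, drug quantified by UV-vis against a calibration curve. Papp computed from acceptor concentration, volume, membrane area (0.11 cm2) and time (7200 s). Ratio taken as B→A over A→B.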

Structure (SMILES)	inhibition (INH) [1]	EC50 ([2]; read-out: EC50)	EC50 ([3]; read-out: EC50)	efflux ratio at 2 h, 100 µM [4]	EC50 ([3]; mdck)	EC50 ([2]; mdck)
COc1ccc(-c2ccc(CC(=O)N3CCc4cc(OC)c(OC)cc4C3)cc2)cc1	Not Active	800 nM	10000 nM	3.9	–	–
COc1cccc(-c2ccccc2CCN2CCc3cc(OC)c(OC)cc3C2)c1	Not Active	69 nM	23000 nM	4.1	–	–
COc1ccc(-c2ccc3c(c2)C=C(CCN2CCc4cc(OC)c(OC)cc4C2)CO3)cc1	Not Active	1200 nM	–	4.9	Not Active	–
COc1ccc(-c2ccc(CN3CCc4cc(OC)c(OC)cc4C3)o2)cc1	Not Active	4300 nM	–	3.7	Not Active	–
COc1cc2c(cc1OC)CN(CCc1ccccc1-c1cccc(O)c1)CC2	Not Active	230 nM	–	3.2	Not Active	–
COc1ccc(-c2ccc3c(c2)C=C(CC(=O)N2CCc4cc(OC)c(OC)cc4C2)CO3)cc1	Not Active	5800 nM	–	3.2	Not Active	–
COc1ccc(-c2ccc(CCN3CCc4cc(OC)c(OC)cc4C3)cc2)cc1	Not Active	570 nM	–	38	Not Active	–
COc1ccc(-c2ccc(OCCN3CCc4cc(OC)c(OC)cc4C3)cc2)cc1	Not Active	930 nM	–	47	Not Active	–
COc1cc2c(cc1OC)CN(Cc1ccc(-c3ccc(F)cc3)cc1)CC2	Not Active	4900 nM	–	3.8	Not Active	–
COc1cc2c(cc1OC)CN(CCc1ccc(-c3ccc(F)cc3)cc1)CC2	Not Active	2000 nM	–	3.8	Not Active	–
COc1ccc(-c2ccc(CN3CCc4cc(OC)c(OC)cc4C3)cc2)cc1	–	–	–	4.4	Not Active	–
COc1cc2c(cc1OC)CN(CCCC1CCCc3c(OC)cccc31)CC2 (stereo not drawn)	–	–	–	4.4	Not Active	–
COc1ccc(-c2ccc(C(=O)N3CCc4cc(OC)c(OC)cc4C3)o2)cc1	Not Active	910 nM	–	5.2	Not Active	–
COc1cc2c(cc1OC)CN(C(=O)c1ccc(-c3ccc(O)cc3)o1)CC2	Not Active	6400 nM	–	4.5	Not Active	–
COc1ccc(-c2ccc(NCCCN3CCc4cc(OC)c(OC)cc4C3)cc2)cc1	Not Active	1800 nM	–	2.2	Not Active	–
COc1ccc(-c2ccc(OCCCN3CCc4cc(OC)c(OC)cc4C3)cc2)cc1	Not Active	1300 nM	–	7.9	Not Active	–
COc1ccc(-c2ccc(OCCCCN3CCc4cc(OC)c(OC)cc4C3)cc2)cc1	Not Active	4 nM	–	6.6	Not Active	–
COc1cc2c(cc1OC)CN(Cc1ccc(-c3ccc(O)cc3)cc1)CC2	–	9300 nM	–	–	–	–
COc1cc2c(cc1OC)CN(Cc1ccc(-c3ccc(O)cc3)o1)CC2	Not Active	8100 nM	–	5.7	Not Active	–
COc1cc2c(cc1OC)CN(CCCCOc1ccc(-c3ccc(O)cc3)cc1)CC2	Not Active	–	–	1.5	Not Active	Not Active
